# MC4R antagonist: antagonists of human melanocortin 4 receptor (MC4R); inhibition, % at 6.5 µM; hit rate 0.48% among 360,000; MC4R-expressing cells, MTII-stimulated cAMP, LANCE TR-FRET; AID 540295; P32245;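 active means inhibition above its plate's cutoff, the mean of tested wells on that plate plus 3 SD, cut at about 29% in these data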;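 further: 0% = Melanotan II alone and 100% = Melanotan II plus saturating MCL0020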
# Target sequence (P32245 whole entry, looked up): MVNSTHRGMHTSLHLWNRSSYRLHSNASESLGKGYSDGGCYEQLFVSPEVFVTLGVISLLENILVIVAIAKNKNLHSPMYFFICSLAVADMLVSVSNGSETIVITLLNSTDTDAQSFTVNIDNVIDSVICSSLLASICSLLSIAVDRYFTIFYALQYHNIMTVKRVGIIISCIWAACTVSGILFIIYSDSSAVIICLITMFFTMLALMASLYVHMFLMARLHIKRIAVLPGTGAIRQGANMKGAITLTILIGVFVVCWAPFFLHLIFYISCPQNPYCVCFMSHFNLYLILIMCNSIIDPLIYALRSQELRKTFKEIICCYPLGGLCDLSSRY
#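 Material: U2OS-MC4R stable cell line | Reagent: Melanotan II challenge after compound preincubation | Doses: One concentration, 6.5 µM nominal | Incubation: 30-min compound preincubation, 1-h Melanotan II challenge, 1-h detection, room temperature | Signal: TR-FRET cAMP assay | Replicates: One well per compound, no replicates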
# PfGluPho inh: PfG6PD (Plasmodium falciparum) enzyme inhibition | hit rate 0.78% among 350,000 | AID 504690 | PfGluPho enzyme, NADPH resazurin-diaphorase fluorescence | inhibition, % at 20 µM;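 active means inhibition reaching at least a set limit at 20 µM in the primary screen, cut at about 59% in these data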;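 further: 0% = DMSO wells with substrate and 100% = DMSO wells lacking glucose-6-phosphate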
# ABHD5-PLIN5 inh: inhibitors of human ABHD5-perilipin-5 interaction. Q00G26+Q8WTS1. Split G. princeps luciferase complementation, luminescence, 4 h. AID 602281. hit rate 0.78% among 360,000. inhibition, % at 4 µM;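 active means inhibition above the mean inhibition across every tested compound plus 3 SD, cut at about 22% in these data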;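 further: 0% = DMSO only wells and the 100% control is not disclosed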
# B2AR ag: human beta-2 adrenergic receptor agonism by FAP. Am2.2-beta2AR cells, FAP receptor internalization, flow cytometry. P07550. response, % (test concentration not listed). hit rate 0.43% among 340,000;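 active means response above a set limit, near 3 SD of response in nonfluorescent compounds, cut at about 42% in these data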
# MC4R barr agon: activates human MC4R beta-arrestin recruitment | hit rate 0.98% among 360,000 | P32245 | activation, % at 8.9 µM | AID 540308 | U2OS MC4R beta-arrestin complementation, luminescence; percent of melanotan II response, DMSO zero;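 active means activation above a per-plate cutoff, the mean activation of sample wells on that plate plus 3 SD, cut at about 8% in these data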
# Active calls of the source: *; / = no result given. Only some compounds are listed: those with a hit (about 3% of all), similar ones and a draw of the others.
SMILES,MC4R antagonist,PfGluPho inh,ABHD5-PLIN5 inh,B2AR ag,MC4R barr agon
CCC1(c2ccccc2)C(=O)N(C)C(=O)N(C)C1=O,-5,21,-10,6,0
O=S(=O)(F)c1ccc2nc(-c3cccc(Sc4ccccc4)c3)cc(Cl)c2c1,21,2,5,2,1
CCOC(=O)[C@]12Cc3cc(C)ccc3[C@H]1N(C)C(=O)c1ccccc12,/,/,5,/,/
CC(C)NC(=O)c1ccc(N2CC3CC(C2)c2cccc(=O)n2C3)c([N+](=O)[O-])c1 (stereo not given),-4,-7,-2,-4,-3
COCCNC(=O)Cn1cc(C=C2C(=O)NC(=O)NC2=O)c2ccccc21,-1,3,22*,-1,-1
CC(=O)OC1CC(OC2C(O)CC(OC3C(O)CC(OC4CCC5(C)C(CCC6C5CCC5(C)C(C7=CC(=O)OC7)C(O)CC65O)C4)OC3C)OC2C)OC(C)C1OC1OC(CO)C(O)C(O)C1O (stereo not given),11,-4,4,-3,15*
COc1cc2c3c(c1OC)Oc1ccc(cc1)C[C@H]1c4c(cc(OC)c(OC)c4Oc4ccc(cc4)C[C@@H]3N(C)CC2)CCN1C,5,32,11,45*,-1
COc1ccc(NC(=S)NC(NC(=O)CF)C(Cl)(Cl)Cl)cc1[N+](=O)[O-] (stereo not given),7,30,-5,-3,-3
CC1=NN(c2ccccc2)C(=O)/C1=C/c1c(O)[nH]c(=O)[nH]c1=O,9,9,-22,1,-2
O=C1NC(=O)N(Cc2ccccc2)C(=O)/C1=C\c1ccco1,14,18,4,58*,0
Cc1cccc(CNCCc2ccccc2)n1,5,-3,2,-2,-1
COc1ccc2nc(/N=C/c3c(O)n(-c4cccc(Cl)c4)c(=O)[nH]c3=O)sc2c1,14,-5,23*,4,1
COc1cccc2c1cc([N+](=O)[O-])c1c(C(=O)O)cc3c(c12)OCO3,-1,-5,-1,4,-2
C=CCCC[C@@H]1OC(=O)CNC(=O)C([C@@H](C)CC)NC(=O)[C@@H]2CCCN2C(=O)C([C@@H](C)CC)OC(=O)[C@H](Cc2ccccc2)N(C)C(=O)[C@H](C(C)C)NC(=O)C1(C)C (stereo not given in full),/,/,22*,/,/
O=C(Cn1ncc2c3ccccc3n(Cc3ccccc3F)c2c1=O)N1CCC2(CC1)OCCO2,1,-11,-3,51*,0
CN1C(=O)C(=Cc2sc(=O)n(-c3ccccc3)c2N2CCCCC2)C(=O)N(C)C1=O,-2,-4,-1,-8,-2
COc1ccc(-n2c(O)c(/C=C3\C=Nc4ccc(Br)cc43)c(=O)[nH]c2=O)c(OC)c1,20,37,22,9,0
Cn1cccc1/C=C1/C(=O)NC(=S)N(Cc2ccc(F)cc2)C1=O,5,31,9,60*,-4
Cn1ncnc2c(=O)n(C)c(=O)nc1-2,-14,122*,-29,53*,0
CCOC(=O)C1(CCOc2ccccc2)CCN(Cc2ccc(C)s2)CC1,7,9,4,5,2
O=C1NC(=S)NC(=O)C1=Cc1cccc2cc3ccccc3cc12,-2,25,-1,94*,-2
CN(C)C(=S)SSC(=S)N(C)C,-5,95*,-6,18,-2
O=c1[nH]c(=S)n(C2CCCCC2)c(O)c1/C=N/N1CCOCC1,-5,-5,-6,3,2
COc1ccc(OC)c(N2C(=O)NC(=O)/C(=C\c3ccc([N+](=O)[O-])s3)C2=O)c1,20,51,1,16,0
CN1Cc2cnnn2-c2ccccc2C1C#N (stereo not given),1,-15,13,-4,1
SMILES,MC4R antagonist,PfGluPho inh,ABHD5-PLIN5 inh,B2AR ag,MC4R barr agon
CC(=O)OC1C(O)C2=C3C4(C)C1C(C)(C)C(=O)CC4C3(O)C(OC(C)=O)C1(CC1C)C2=O (stereo not given),/,/,22*,/,/
Cc1ccc(-c2nc3ccccc3c(=O)n2-c2nccs2)cc1,-3,14,2,-4,9.2*
CC1(C)C2CC=C(CN3CCOCC3)C1C2 (stereo not given),1,12,-5,-4,0
O=C1NC(=O)N(c2ccccc2)C(=O)/C1=C\c1ccc([N+](=O)[O-])s1,/,81*,/,-25,/
CC(=O)OC1CC2(O)C3CCC4CC(O)CCC4(C)C3CCC2(C)C1C1=CC(=O)OC1 (stereo not given),10,3,-2,-13,17*
COc1ccc(CN2CCCC(C(=O)c3cccc(Cl)c3)C2)cc1 (stereo not given),4,-6,7,9,9.0*
CCOc1ccc(N2C(=O)/C(=C\c3cccs3)C(=O)NC2=S)cc1,/,32,/,/,/
C[C@H]1O[C@@H](OC2CC[C@]3(C=O)[C@H]4CC[C@]5(C)[C@@H](C6=CC(=O)OC6)CC[C@]5(O)[C@@H]4CC[C@]3(O)C2)CC2OC(C)(C)OC21 (stereo not given in full),-3,-1,5,-3,40*
CN(C)C(=O)Oc1ccc2c(c1)O/C(=C\c1cccc(Cl)c1)C2=O,2,4,3,53*,0
C[C@]12CCC3C(CCC4=CC(O)CC[C@@]43/C=N/O)C1(O)CCC2C1=CC(=O)OC1 (stereo not given in full),0,-7,-2,-4,39*
COC(=O)Cn1cc(C=C2C(=O)N(C)C(=O)N(C)C2=O)c2ccccc21,/,-9,/,/,/
CCCCN=C[C@]12CCC(O)CC1(O)CCC1[C@@H]2CC[C@]2(C)[C@H](C3C=CC(=O)O3)CCC12O (stereo not given in full),-2,-10,-9,-8,35*
O=C1/C(=C/c2ccccc2)C[C@@]2(O)[C@H]3Cc4ccc(O)c5c4[C@@]2(CCN3CC2CC2)C1O5 (stereo not given in full),-3,39,65*,69*,-4

# Screening results deposited in PubChem by several laboratories.
